Compound activity (PubChem BioAssay)
Hits are enriched below; roughly 4.8% of the tested compounds scored in any of these assays.
HSF1 inhib: HSF1 inhibition | 300,000 compounds, 0.77% hits | activity change, negative = inhibition, % at 7.5 µM (by protocol) | NIH3T3-HGL HSE-luciferase, MG132-induced, luminescence 8 h; hits give low values;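 active = more than half of replicate wells show activity change below -50%, luminescence cut by over half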;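 note: luciferase reports HSF-1 transcriptional activity via heat shock element; 0% = median of DMSO wells and -100% = zero luminescence signal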
HSF-1 act: increases HSF-1 driven luciferase reporter signal; NIH3T3-HGL HSF-1 luciferase reporter, MG132, 8 h; 100% = twice DMSO control signal; activation, % at 9 µM; 300,000 compounds, 1.7% hits;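 active = mean replicate activation of at least 50% with a set share of replicates each reaching 50%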;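 note: 0% = median of the neutral control wells and 100% = twice that signal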
T cruzi inh: blocks replication of Trypanosoma cruzi. T. cruzi beta-gal in NIH3T3, luminescence, 90 h. inhibition, % (no concentration beside the values). 300,000 compounds, 1.4% hits;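 active = mean inhibition across valid replicates above about 55%, limit read from the data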;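 note: signal also drops with host cell toxicity which is not excluded here; 0% = plate median of DMSO wells and 100% = zero luminescence signal; higher percent means less beta-gal luminescence so fewer parasites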
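System: mouse NIH/3T3 fibroblasts infected with β-gal-expressing T. cruzi Tulahuen C4 / Input: NIH/3T3 cells, 5,000 per well / Buffer or medium: Low-serum DMEM with 2% FBS / Probe or stimulus: 5000 reporter trypomastigotes per well / Schedule: ≥90 h infection period, 3 h prior cell attachment / Measured by: GalScreen luminescence, 60 min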
GPR7 antagonist: blocks human GPR7 receptor signaling; GPR7-expressing cells, fluorescence antagonist assay; inhibition, % at 4.4 µM; 290,000 compounds, 1.1% hits; P48145; in the data active = inhibition above about 16%, passing the limit was not always enough;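 note: cells stimulated with the agonist NPW; 0% = agonist with vehicle and 100% = vehicle without agonist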
Target sequence (P48145 whole entry, looked up): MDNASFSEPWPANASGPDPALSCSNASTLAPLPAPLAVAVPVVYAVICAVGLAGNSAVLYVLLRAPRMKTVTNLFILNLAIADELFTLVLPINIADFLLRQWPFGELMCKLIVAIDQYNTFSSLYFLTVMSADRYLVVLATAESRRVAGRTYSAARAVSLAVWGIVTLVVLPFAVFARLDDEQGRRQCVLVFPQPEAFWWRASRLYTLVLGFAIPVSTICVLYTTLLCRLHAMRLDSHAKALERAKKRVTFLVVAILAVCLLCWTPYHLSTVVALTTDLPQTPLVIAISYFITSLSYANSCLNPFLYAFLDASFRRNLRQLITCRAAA
697 NFkB inh: lowers PMA/ionomycin-induced NF-kB signal in 697 B cells | 697 B-cell NF-kB luciferase reporter, 16 h | inhibition, % at 4 µM | 330,000 compounds, 0.33% hits | AID 435022; in the data active = inhibition above about 35%
Jurkat NFkB inh: inhibitors of the PMA/ionomycin-induced NF-kB reporter in Jurkat cells | PMA/ionomycin-induced NF-kB luciferase reporter, luminescence | inhibition, % at 4 µM | 330,000 compounds, 0.53% hits | AID 435003; in the data active = inhibition above about 50%
GPR7 antag cf: human GPR7 antagonism, confirmation assay; 2,400 compounds, 52% hits; inhibition, % at 4.4 µM; GPR7-expressing cells, calcium fluorescence antagonist mode; shares compounds with GPR7 antagonist; AID 1952; in the data active = inhibition above about 24%;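 note: stimulated with the GPR7 agonist NPW; 0% = agonist plus vehicle and 100% = vehicle alone without agonist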
MCHR1 antagonist: antagonizes human MCHR1, a GPR7 antagonist counter-screen | 2,400 compounds, 62% hits | inhibition, % at 4.4 µM | shares compounds with GPR7 antagonist | MCHR1-expressing cells, fluorescence antagonist assay; in the data active = inhibition above about 22%;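 note: 0% = vehicle with agonist and 100% = vehicle without agonist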
Starred values were filed as active, the others as inactive; nt = no result given.

SMILES	HSF1 inhib	HSF-1 act	T cruzi inh	GPR7 antagonist	697 NFkB inh	Jurkat NFkB inh	GPR7 antag cf	MCHR1 antagonist
CCCCN(CC(=O)Nc1c(C)cccc1CC)C(=O)SCC	-13	10	10	36*	9	-1	39*	30*
Cc1cc(C)cc(C(=O)Nc2ccc(NC(=O)Cc3ccccc3)cc2)c1	-2	-13	-5	-5	28	10	nt	nt
Cc1cccc2cc(CN(Cc3ccco3)C(=O)c3ccco3)c(=O)[nH]c12	5	6	-1	9	-5	7	nt	nt
CC1(c2ccc(OC(F)F)cc2)NC(=O)N(CC(=O)Nc2ccc(Cl)cc2F)C1=O (stereo not drawn)	5	-3	17	55*	23	2	67*	64*
CC(C)(C)c1ccc(OCCOc2ccc(C(C)(C)C)cc2NC=O)c(NC=O)c1	25	37	59*	19*	-64	-13	29*	72*
Cc1ccc(-n2cccn2)c(CN2CCCC(C(=O)c3sccc3C)C2)c1 (stereo not drawn)	-15	-21	37	33*	-33	-6	39*	41*
COc1ccc([C@@H]2CC=C(C(=O)O)[C@H](c3ccc(Cl)cc3)N2S(=O)(=O)c2ccccc2C)cc1	nt	nt	nt	nt	16	5	nt	nt
CC(=O)n1nc(-c2ccc(C)cc2)nc1NCc1ccc(F)cc1	7	6	0	-5	nt	nt	nt	nt
COc1ccc(NS(=O)(=O)c2cccc(C(=O)NCC(c3ccc(F)cc3)N3CCOCC3)c2)cc1 (stereo not drawn)	5	11	6	31*	-24	-8	27*	11
O=C(O)Cc1ccc(C(=O)c2ccc(F)cc2)s1	2	4	0	23*	20	9	-1	6
Cc1ccc(NC(=O)c2cc(-c3ccco3)on2)cc1	7	27	-5	-8	22	-11	nt	nt
Cc1cccc(N2CCN(C(=O)c3ccc(CS(=O)Cc4cccc(Cl)c4)o3)CC2)c1C (stereo not drawn)	6	32	-13	42*	-23	-3	11	31*
CCCCc1ccc(/C(C)=N/NC(=O)C2CCCC2)cc1	-5	0	-12	-9	-15	-23	nt	nt
CCn1c(SCC(=O)Nc2ccc(C(C)=O)cc2)nc2ccccc21	5	10	4	30*	-67	-47	4	20
Cc1cc(C)cc(N(C(=O)c2csnn2)C(C(=O)NC2CCCC2)c2ccccn2)c1 (stereo not drawn)	11	9	9	15	5	-3	nt	nt
CCOC(=O)C(=CNc1cc(Cl)c(-c2ccco2)c(Cl)c1)C(=O)OCC	4	44	11	-7	5	7	nt	nt
Fc1ccc(CNC(=S)Nc2cccc(Cl)c2)cc1	-1	0	-20	36*	-7	-2	14	53*
CN1CCN(CC(=O)Nc2c(C(=O)C3CC3)oc3ccccc23)CC1	-3	3	4	21*	-3	-12	1	10
CCCCOc1ccc(C(=O)NN2CCOCC2)cc1	-3	-12	-1	nt	11	-30	nt	nt
COc1ccc(C2NC(=S)NC3=C2N2CCC3CC2)cc1 (stereo not drawn)	0	-7	-19	-16	4	22	nt	nt
CSc1ccc(NC(=O)NCCCN2CCC(Cc3ccccc3)CC2)cc1	4	-2	10	29*	-10	1	26*	33*
O=C(OCc1ccccc1)C1=NNC2C(=O)N(c3ccccc3)C(=O)C12 (stereo not drawn)	2	-5	-5	23*	13	3	-2	-6
COc1ccc(OCc2nnc(SCC(=O)N3CCCCC3)o2)cc1	-1	-8	-7	-8	6	3	nt	nt
Cc1cc(C)c(C)c(S(=O)(=O)N2CCN(C(=O)c3ccccn3)CC2)c1C	nt	nt	nt	nt	-1	5	nt	nt
Cc1ccc(Cl)cc1NC1=NC(=S)N(C(C)C)C12CCCCC2	3	10	8	-12	-11	1	nt	nt
